Results: ChEMBL document CHEMBL1125919, “Water-soluble cholesteryl-containing phosphorothioate monogalactosides: synthesis, properties, and use in lowering blood cholesterol by directing plasma lipoproteins to the liver” (1991)

Tests used:
Homo sapiens [1] = organism: Homo sapiens; experiment: Carbohydrate in the Lipoprotein -deficient serum(LPDS) along with compound was measured in human serum; type: functional
How it was run: (§1)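 Human serum (1.6 mL) mixed with 0.4 mL of a 10 mM glycolipid solution in PBS (2 mM final), or with PBS alone, for 10 min at room temperature. Density-gradient ultracentrifugation in KBr/NaCl then gave VLDL (d<1.006), LDL (1.006–1.063), HDL (1.063–1.210) and LPDS (d>1.210 g/mL) fractions. Each fraction was dialyzed against PBS and assayed for cholesterol and carbohydrate, reported as total μg per fraction.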

Homo sapiens [2] = organism: Homo sapiens; experiment: Carbohydrate in the high density lipoprotein (HDL) along with compound was measured in human serum; type: functional; how it was run: as §1
Homo sapiens [3] = organism: Homo sapiens; experiment: Carbohydrate in the very low density lipoprotein (VLDL) along with compound was measured in human serum; type: functional; how it was run: as §1
Homo sapiens [4] = organism: Homo sapiens; experiment: Cholesterol in the low density lipoprotein (LDL) along with compound was measured in human serum; type: functional; how it was run: as §1
Homo sapiens [5] = organism: Homo sapiens; experiment: Cholesterol in the very low density lipoprotein (VLDL) along with compound was measured in human serum; type: functional; how it was run: as §1
Homo sapiens [6] = organism: Homo sapiens; experiment: Cholesterol in the Lipoprotein -deficient serum(LPDS) along with compound was measured in human serum; type: functional; how it was run: as §1
Homo sapiens [7] = organism: Homo sapiens; experiment: Carbohydrate in the low density lipoprotein (LDL) along with compound was measured in human serum; type: functional; how it was run: as §1
[8] = Ratio of carbohydrate in HDL to cholesterol level in HDL; type: functional
How it was run: (§2)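 Same serum incubation (2 mM final, 10 min, room temperature) and density-gradient fractionation into LDL and HDL. The ratio is μg carbohydrate per μg total cholesterol in each fraction. Values in parentheses compare the ratio with the PBS-only serum lipoproteins.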

Homo sapiens [9] = organism: Homo sapiens; experiment: Cholesterol in the high density lipoprotein (HDL) along with compound was measured in human serum; type: functional; how it was run: as §1
Homo sapiens [10] = organism: Homo sapiens; experiment: Cholesterol in the Total along with compound was measured in human serum; type: functional; how it was run: as §1
Homo sapiens [11] = organism: Homo sapiens; experiment: Carbohydrate in the Total along with compound was measured in human serum; type: functional; how it was run: as §1
[12] = Ratio of carbohydrate in LDL to cholesterol level in LDL; type: functional; how it was run: as §2
Homo sapiens [13] = organism: Homo sapiens; experiment: Carbohydrate in the high density lipoprotein (HDL) along with compound was measured in human serum
Rattus norvegicus [14] = organism: Rattus norvegicus; experiment: Effects of N-acetyl-glucosamine on compound stimulated liver association of [125I]LDL measured in liver of rats; type: functional
How it was run: (§3)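 Glycolipid mixed with [125I]LDL at 0.3 mg/mg apolipoprotein or with [125I]HDL at 1.0 mg/mg, then held 10 min at room temperature. The mixture was given intravenously at 50 μg apolipoprotein/kg to pentobarbital-anaesthetized male Wistar rats. N-acetylgalactosamine, N-acetylglucosamine (both 400 mg/kg) or PBS was preinjected 1 min before. At 5 min, TCA-precipitable serum radioactivity and liver-associated radioactivity were measured as % of dose. Mean ± SEM, 3–4 rats; Wilcoxon two-sample test.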

Rattus norvegicus [15] = organism: Rattus norvegicus; experiment: Effects of N-acetyl-galactosamine on compound stimulated liver association of [125I]LDL measured in liver of rats; type: functional; how it was run: as §3
Homo sapiens [16] = organism: Homo sapiens; experiment: Carbohydrate in the very low density lipoprotein (VLDL) along with compound was measured in human serum
Rattus norvegicus [17] = organism: Rattus norvegicus; experiment: Effects of N-acetyl-glucosamine on compound stimulated liver association of [125I]-LDL measured in serum of rats; type: functional; how it was run: as §3
Rattus norvegicus [18] = organism: Rattus norvegicus; experiment: Effects of N-acetyl-galactosamine on compound stimulated liver association of [125I]HDL measured in liver of rats; type: functional; how it was run: as §3
Rattus norvegicus [19] = organism: Rattus norvegicus; experiment: Effects of N-acetyl-glucosamine on compound stimulated liver association of [125I]HDL measured in preinjcted rats; type: functional; how it was run: as §3
Rattus norvegicus [20] = organism: Rattus norvegicus; experiment: Effects of N-acetyl-galactosamine on compound stimulated liver association of [125I]LDL measured in serum of rats; type: functional; how it was run: as §3
Rattus norvegicus [21] = organism: Rattus norvegicus; experiment: Effects of N-acetyl-galactosamine on compound stimulated liver association of [125I]HDL measured in serum of rats; type: functional; how it was run: as §3
Rattus norvegicus [22] = organism: Rattus norvegicus; experiment: Effects of N-acetyl-glucosamine on compound stimulated liver association of [125I]HDL measured in liver of rats; type: functional; how it was run: as §3

| Structure (SMILES) | Carbohydrate (Homo sapiens [1]) [µg] | Carbohydrate (Homo sapiens [3]) [µg] | Cholesterol (Homo sapiens [4]) [µg] | Cholesterol (Homo sapiens [5]) [µg] | Cholesterol (Homo sapiens [6]) [µg] | Carbohydrate (Homo sapiens [7]) [µg] | Ratio [8] | Cholesterol (Homo sapiens [9]) [µg] | Cholesterol (Homo sapiens [10]) [µg] | Carbohydrate (Homo sapiens [11]) [µg] | Ratio [12] | Carbohydrate (Homo sapiens [13]) [µg] | further results |
| --- | --- | --- | --- | --- | --- | --- | --- | --- | --- | --- | --- | --- | --- |
| CC(C)CCCC(C)C1CCC2C3CC=C4CC(OCCOCCOCCOCCOP(O)(=S)OCCOCCOCCSC5OC(CO)C(O)C(O)C5O)CCC4(C)C3CCC12C (stereo not given) | 1720 | 100 | 1296 | 101 | 66 | 520 | 0.81 | 484 | 1947 | 2730 | 0.4 |  | Carbohydrate (Homo sapiens [2]): 390 µg |
| CC(C)CCCC(C)C1CCC2C3CC=C4CC(OCCOCCOCCOCCOP(O)(=S)OCCSC5OC(CO)C(O)C(O)C5O)CCC4(C)C3CCC12C (stereo not given) | 1590 | 80 | 1161 | 108 | 85 | 580 | 0.92 | 500 | 1885 | 2710 | 0.5 | 460 |  |
| CC(C)CCCC(C)C1CCC2C3CC=C4CC(OCCOCCOCCOCCOP(O)(=S)OCCO[C@@H]5O[C@H](CO)[C@H](O)[C@H](O)[C@H]5O)CCC4(C)C3CCC12C (stereo not given in full) | 1710 | 100 | 1048 | 104 | 70 | 480 | 0.8 | 627 | 1850 | 2790 | 0.45 | 500 | Dose (Rattus norvegicus [14]): 61.6%; Dose (Rattus norvegicus [15]): 5.1%; Carbohydrate (Homo sapiens [16]): 100 µg; Dose (Rattus norvegicus [17]): 29.3%; Dose (Rattus norvegicus [18]): 5.8%; Dose (Rattus norvegicus [19]): 61.1%; Dose (Rattus norvegicus [20]): 92.2%; Dose (Rattus norvegicus [21]): 78.8%; Dose (Rattus norvegicus [22]): 22.2% |
